# Calls of active or inactive are those of the source. The calls are words filed in the database; no cut-off is given here.
# Columns and labels:
# [1] = target: Sodium-dependent dopamine transporter (Homo sapiens) (UniProt Q01959); assay: Displacement of [125I]-RTI-55 from human recombinant DAT expressed in CHO-K1 cells at 10 uM relative to control; type: cell-based
# Method in brief: (§1)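 Tested once at 10 μM in a commercial radioligand binding panel of 68 GPCRs, ion channels, kinases and transporters. Activity is given as displacement of each radioligand relative to control.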
# [2] = target: Sigma non-opioid intracellular receptor 1 (Homo sapiens) (UniProt Q99720); assay: Displacement of [3H]-Haloperidol from sigma1 receptor in human Jurkat cells at 10 uM relative to control; type: cell-based; method in brief: as §1
# Sequence of Sigma non-opioid intracellular receptor 1 (Homo sapiens) (Q99720 whole entry): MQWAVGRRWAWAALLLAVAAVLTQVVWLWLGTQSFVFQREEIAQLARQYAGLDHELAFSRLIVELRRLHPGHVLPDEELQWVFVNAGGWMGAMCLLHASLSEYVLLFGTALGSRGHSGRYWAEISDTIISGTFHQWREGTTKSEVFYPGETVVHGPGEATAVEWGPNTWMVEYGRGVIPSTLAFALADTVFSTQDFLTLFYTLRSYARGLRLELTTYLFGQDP
# Mesocricetus auratus = species: Mesocricetus auratus; assay: Displacement of [3H]-Glyburide from ATP-sensitive potassium channel in hamster pancreatic HIT-T15 beta cells at 10 uM relative to control; method in brief: as §1
# IMR-32 = assay: Displacement of [125I] Epibatidine from nicotinic acetylcholine receptor in human IMR32 cells at 10 uM relative to control; type: cell-based; method in brief: as §1
# [3] = target: Neuropeptide Y receptor type 2 (Homo sapiens) (UniProt P49146); assay: Displacement of [125I]-Peptide YY from neuropeptide Y Y2 receptor in human KAN-TS cells at 10 uM relative to control; type: cell-based; method in brief: as §1
# Sequence of Neuropeptide Y receptor type 2 (Homo sapiens) (P49146 whole entry): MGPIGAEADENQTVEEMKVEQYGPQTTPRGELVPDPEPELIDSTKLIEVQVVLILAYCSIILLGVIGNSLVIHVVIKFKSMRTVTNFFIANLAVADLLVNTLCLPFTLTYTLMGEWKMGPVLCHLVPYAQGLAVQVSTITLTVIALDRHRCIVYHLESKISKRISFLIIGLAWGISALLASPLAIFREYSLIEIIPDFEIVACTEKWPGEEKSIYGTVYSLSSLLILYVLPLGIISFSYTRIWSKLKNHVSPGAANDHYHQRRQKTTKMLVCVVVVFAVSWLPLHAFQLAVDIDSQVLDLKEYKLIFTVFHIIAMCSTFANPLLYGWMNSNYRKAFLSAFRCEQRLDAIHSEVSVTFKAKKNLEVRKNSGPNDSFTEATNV
# [4] = target: Muscarinic acetylcholine receptor M3 (Homo sapiens) (UniProt P20309); assay: Displacement of [3H]-N-Methylscopolamine from human recombinant muscarinic M3 receptor expressed in CHO-K1 cells at 10 uM relative to control; type: cell-based; method in brief: as §1
# Sequence of Muscarinic acetylcholine receptor M3 (Homo sapiens) (P20309 whole entry, looked up): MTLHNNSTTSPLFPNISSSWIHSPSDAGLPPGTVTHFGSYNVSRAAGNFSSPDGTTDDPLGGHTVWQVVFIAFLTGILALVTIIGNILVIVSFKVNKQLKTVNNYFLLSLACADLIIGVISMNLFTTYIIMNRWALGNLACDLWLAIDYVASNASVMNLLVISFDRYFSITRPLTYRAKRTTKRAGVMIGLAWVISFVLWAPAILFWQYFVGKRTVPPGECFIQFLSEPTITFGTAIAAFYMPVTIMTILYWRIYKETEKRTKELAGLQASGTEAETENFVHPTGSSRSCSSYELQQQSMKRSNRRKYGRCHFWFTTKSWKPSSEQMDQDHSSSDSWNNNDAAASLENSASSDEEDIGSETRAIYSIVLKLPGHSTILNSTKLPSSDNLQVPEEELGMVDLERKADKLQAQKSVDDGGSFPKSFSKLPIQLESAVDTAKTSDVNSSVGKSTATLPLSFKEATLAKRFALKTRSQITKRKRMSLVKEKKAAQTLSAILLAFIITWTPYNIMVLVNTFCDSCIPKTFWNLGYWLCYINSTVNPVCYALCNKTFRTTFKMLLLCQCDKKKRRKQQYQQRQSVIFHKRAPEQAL
# [5] = target: T1, Glutamate NMDA receptor (Rattus norvegicus) (UniProt P35439+Q00959+Q00960+Q00961+Q62645+Q8VHN2+Q9R1M7); assay: Displacement of [3H]-MDL 105,519 from NMDA receptor glycine binding site in rat cerebral cortex at 10 uM relative to control; type: tissue-based; method in brief: as §1
# [6] = target: T1, Glutamate NMDA receptor (Rattus norvegicus); assay: Displacement of [3H]-CGP-39653 from NMDA receptor agonist binding site in rat cerebral cortex at 10 uM relative to control; type: tissue-based; method in brief: as §1
# [7] = target: Endothelin receptor type B (Homo sapiens) (UniProt P24530); assay: Displacement of [125I]-Endothelin-1 from human recombinant ETB receptor expressed in CHO-K1 cells at 10 uM relative to control; type: cell-based; method in brief: as §1
# [8] = target: D(1A) dopamine receptor (Homo sapiens) (UniProt P21728); assay: Displacement of [3H]-SCH-23390 from human recombinant dopamine D1 receptor expressed in CHO cells at 10 uM relative to control; type: cell-based
# Sequence of D(1A) dopamine receptor (Homo sapiens) (P21728 whole entry): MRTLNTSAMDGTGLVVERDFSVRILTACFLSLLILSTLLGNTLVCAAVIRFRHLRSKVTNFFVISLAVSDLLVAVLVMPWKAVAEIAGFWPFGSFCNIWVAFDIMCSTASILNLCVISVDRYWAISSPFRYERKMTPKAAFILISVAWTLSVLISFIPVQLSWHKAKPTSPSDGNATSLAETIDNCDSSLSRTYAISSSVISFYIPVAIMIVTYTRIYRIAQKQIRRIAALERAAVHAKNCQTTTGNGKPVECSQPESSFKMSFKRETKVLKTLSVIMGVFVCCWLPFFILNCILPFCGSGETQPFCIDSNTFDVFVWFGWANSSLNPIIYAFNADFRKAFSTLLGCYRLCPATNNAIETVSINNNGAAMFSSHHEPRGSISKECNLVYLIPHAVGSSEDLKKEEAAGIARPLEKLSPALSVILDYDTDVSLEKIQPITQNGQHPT
# [9] = target: Alpha-1D adrenergic receptor (Homo sapiens) (UniProt P25100); assay: Displacement of [3H]-Prazosin from human recombinant adrenergic alpha1D receptor expressed in HEK293 cells at 10 uM relative to control; type: cell-based
# Sequence of Alpha-1D adrenergic receptor (Homo sapiens) (P25100 whole entry): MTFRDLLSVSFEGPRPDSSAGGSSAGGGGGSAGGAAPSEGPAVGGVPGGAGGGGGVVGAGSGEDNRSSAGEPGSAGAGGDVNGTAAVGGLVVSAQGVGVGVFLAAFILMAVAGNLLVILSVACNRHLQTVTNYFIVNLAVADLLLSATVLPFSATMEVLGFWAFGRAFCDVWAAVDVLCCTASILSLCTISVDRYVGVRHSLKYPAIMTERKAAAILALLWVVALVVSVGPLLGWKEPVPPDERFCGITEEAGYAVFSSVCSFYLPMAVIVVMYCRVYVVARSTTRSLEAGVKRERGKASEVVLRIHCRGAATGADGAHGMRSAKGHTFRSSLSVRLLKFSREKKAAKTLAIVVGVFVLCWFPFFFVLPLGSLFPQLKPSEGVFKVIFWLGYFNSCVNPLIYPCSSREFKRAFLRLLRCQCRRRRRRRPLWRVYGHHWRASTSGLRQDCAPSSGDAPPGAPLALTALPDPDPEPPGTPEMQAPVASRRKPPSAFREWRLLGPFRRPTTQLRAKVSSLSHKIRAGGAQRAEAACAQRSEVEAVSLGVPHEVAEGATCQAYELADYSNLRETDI
# [10] = target: Alpha-1B adrenergic receptor (Rattus norvegicus) (UniProt P15823); assay: Displacement of [3H]-Prazosin from adrenergic alpha1B receptor in rat liver at 10 uM relative to control
# [11] = target: Alpha-2A adrenergic receptor (Homo sapiens) (UniProt P08913); assay: Displacement of [3H]-Rauwolscine from human recombinant adrenergic alpha2A receptor expressed in CHO-K1 cells at 10 uM relative to control; type: cell-based
# [12] = target: Metabotropic glutamate receptor 8 (Rattus norvegicus) (UniProt P70579); assay: Allosteric modulation of rat mGlu8 receptor expressed in HEK293 cells coexpressing G protein-activated inward rectifier potassium channel assessed as effect on glutamate-induced thallium flux at 10 uM; type: cell-based
# Sequence of Metabotropic glutamate receptor 8 (Rattus norvegicus) (P70579 whole entry): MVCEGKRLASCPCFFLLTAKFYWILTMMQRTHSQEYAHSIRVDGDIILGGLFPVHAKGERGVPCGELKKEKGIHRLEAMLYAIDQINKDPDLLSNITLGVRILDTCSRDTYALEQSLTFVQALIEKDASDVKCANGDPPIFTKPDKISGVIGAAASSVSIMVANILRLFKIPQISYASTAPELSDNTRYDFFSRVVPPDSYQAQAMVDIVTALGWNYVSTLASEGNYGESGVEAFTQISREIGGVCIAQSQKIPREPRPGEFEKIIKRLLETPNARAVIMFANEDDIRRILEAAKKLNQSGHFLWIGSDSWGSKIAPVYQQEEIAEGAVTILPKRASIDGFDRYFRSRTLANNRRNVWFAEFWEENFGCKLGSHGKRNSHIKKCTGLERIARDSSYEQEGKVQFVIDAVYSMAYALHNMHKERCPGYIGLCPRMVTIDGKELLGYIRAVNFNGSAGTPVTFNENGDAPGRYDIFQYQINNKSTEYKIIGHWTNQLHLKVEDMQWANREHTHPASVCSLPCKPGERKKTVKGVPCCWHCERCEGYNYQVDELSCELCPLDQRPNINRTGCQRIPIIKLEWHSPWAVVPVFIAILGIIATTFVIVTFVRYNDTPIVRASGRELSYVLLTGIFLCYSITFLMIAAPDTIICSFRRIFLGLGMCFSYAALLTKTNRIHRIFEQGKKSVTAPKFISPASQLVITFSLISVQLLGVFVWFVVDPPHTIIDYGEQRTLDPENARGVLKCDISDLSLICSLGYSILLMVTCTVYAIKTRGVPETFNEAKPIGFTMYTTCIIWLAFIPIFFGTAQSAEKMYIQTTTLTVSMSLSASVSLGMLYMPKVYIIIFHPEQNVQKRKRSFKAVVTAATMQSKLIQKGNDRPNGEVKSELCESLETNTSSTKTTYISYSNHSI
# [13] = target: Metabotropic glutamate receptor 2 (Rattus norvegicus) (UniProt P31421); assay: Allosteric modulation of rat mGlu2 receptor expressed in HEK293 cells coexpressing G protein-activated inward rectifier potassium channel assessed as effect on glutamate-induced thallium flux at 10 uM; type: cell-based
# Sequence of Metabotropic glutamate receptor 2 (Rattus norvegicus) (P31421 19-872 limits assumed): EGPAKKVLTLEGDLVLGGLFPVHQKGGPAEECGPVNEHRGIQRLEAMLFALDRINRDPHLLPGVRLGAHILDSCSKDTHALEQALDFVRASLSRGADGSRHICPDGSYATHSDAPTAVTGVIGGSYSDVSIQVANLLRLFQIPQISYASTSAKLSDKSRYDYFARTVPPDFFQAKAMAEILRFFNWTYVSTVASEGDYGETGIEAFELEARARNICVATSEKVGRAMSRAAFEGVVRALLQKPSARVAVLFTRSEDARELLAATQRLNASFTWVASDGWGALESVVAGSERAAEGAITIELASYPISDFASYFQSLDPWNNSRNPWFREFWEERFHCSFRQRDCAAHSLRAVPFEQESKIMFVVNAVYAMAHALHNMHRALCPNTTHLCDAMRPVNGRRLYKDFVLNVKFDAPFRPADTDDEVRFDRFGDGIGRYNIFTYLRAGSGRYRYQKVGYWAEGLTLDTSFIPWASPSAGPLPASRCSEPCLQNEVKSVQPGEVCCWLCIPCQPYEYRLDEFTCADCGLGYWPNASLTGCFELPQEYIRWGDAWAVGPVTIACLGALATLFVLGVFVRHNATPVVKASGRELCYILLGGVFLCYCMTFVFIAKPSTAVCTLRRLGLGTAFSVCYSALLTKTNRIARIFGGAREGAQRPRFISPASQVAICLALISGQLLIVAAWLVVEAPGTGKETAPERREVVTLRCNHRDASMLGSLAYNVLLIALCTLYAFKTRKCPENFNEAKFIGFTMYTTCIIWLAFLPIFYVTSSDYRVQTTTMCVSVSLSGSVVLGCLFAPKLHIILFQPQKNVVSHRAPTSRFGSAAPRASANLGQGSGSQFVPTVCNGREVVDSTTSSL
# Brain = assay: Fraction unbound in mouse brain homogenates by equilibrium dialysis technique; type: ADME, tissue-based; conditions: brain homogenate
# Sequence of Sodium-dependent dopamine transporter (Homo sapiens) (Q01959 whole entry): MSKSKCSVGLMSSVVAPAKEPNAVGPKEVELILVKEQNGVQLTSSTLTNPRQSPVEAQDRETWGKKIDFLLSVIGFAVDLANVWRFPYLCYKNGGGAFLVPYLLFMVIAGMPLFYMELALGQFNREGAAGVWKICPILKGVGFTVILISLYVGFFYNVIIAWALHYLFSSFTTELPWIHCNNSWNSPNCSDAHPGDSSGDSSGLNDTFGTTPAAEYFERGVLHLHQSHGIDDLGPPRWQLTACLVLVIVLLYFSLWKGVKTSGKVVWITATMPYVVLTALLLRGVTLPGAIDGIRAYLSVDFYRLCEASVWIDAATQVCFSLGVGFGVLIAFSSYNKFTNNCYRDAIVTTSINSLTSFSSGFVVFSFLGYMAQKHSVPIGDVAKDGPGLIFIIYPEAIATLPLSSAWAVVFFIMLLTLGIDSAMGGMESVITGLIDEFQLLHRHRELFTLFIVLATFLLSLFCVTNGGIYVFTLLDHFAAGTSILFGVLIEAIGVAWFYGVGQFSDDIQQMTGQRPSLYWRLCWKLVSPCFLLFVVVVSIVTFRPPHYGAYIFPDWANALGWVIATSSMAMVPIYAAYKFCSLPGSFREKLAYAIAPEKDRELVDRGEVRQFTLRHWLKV
smiles,measurement,setting,value
Cc1csc(NC(=O)c2cc(F)cc(Oc3cncnc3)c2)n1,inhibition,[1],> 35%
same,inhibition,[2],> 35%
same,inhibition,Mesocricetus auratus,> 35%
same,inhibition,IMR-32,> 35%
same,inhibition,[3],> 35%
same,inhibition,[4],> 35%
same,inhibition,[5],> 35%
same,inhibition,[6],> 35%
same,inhibition,[7],> 35%
same,inhibition,[8],> 35%
same,inhibition,[9],> 35%
same,inhibition,[10],> 35%
same,inhibition,[11],> 35%
same,Activity,[12],inactive
same,Activity,[13],inactive
same,Fu,Brain,0.082

# Reference: ChEMBL document CHEMBL2439973, “Discovery of VU0409106: A negative allosteric modulator of mGlu5 with activity in a mouse model of anxiety” (Bioorg Med Chem Lett, 2013)
